Screening data from PubChem BioAssay.
Most compounds without a hit are left out; they make up all but 9.6% or so of the library.
PMI activator = phosphomannose isomerase (human) activation. P34949. purified human PMI, coupled resazurin fluorescence, 20 min; hits give high values; 1 = vehicle control, 0 substrate-free wells. activation factor at 20 µM. 190,000 compounds, 0.005% hits. AID 1214;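 active means activation factor of 2 or more at 20 µM, relative to plate controls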
Target sequence (P34949 whole entry, looked up): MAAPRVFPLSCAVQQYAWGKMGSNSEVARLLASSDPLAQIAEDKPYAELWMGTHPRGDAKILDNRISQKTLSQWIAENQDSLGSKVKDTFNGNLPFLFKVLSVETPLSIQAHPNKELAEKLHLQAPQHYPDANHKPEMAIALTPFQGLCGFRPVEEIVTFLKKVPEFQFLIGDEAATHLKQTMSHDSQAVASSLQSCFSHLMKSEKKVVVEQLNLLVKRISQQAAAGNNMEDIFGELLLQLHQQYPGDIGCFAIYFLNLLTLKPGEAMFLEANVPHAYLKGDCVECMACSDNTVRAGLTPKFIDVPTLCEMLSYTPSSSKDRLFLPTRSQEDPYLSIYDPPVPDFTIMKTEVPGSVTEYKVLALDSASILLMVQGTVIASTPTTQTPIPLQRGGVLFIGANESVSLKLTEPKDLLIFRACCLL
HCT116 PTEN-null = suppresses growth of cells with PTEN deletion. HCT116 PTEN-null viability, CellTiter-Glo, 60 h; hits give low values. viability, % at 10 µM. 140,000 compounds, 1.2% hits. AID 827;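 active means viability at or below a set limit, 4 SD under the median of all tested compounds, cut at about 3.7% in these data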;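 further: PTEN knockout HCT116 line with beta catenin targeted HCT116 as companion control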
L major viab = Leishmania major promastigote growth inhibition; Leishmania major promastigotes, resazurin fluorescence viability; inhibition, % at 10 µM; 200,000 compounds, 9% hits; in the data active means inhibition above about 50%;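 further: promastigotes grown with compound for 44 hours at 28 °C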
PMI act satM6P = activators of human phosphomannose isomerase at near-saturating mannose 6-phosphate | P34949 | 190,000 compounds, 0.34% hits | coupled PMI enzyme assay, resazurin fluorescence, 20 min; hits give high values; 1 = untreated enzyme, 0 = substrate-free blank | activation factor at 20 µM;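 active means activation factor of 2 or more at 20 µM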
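Material: human phosphomannose isomerase with PGI, G6PDH, diaphorase coupling enzymes; amount: PMI at 15 ng/mL final; also added: Mannose-6-phosphate 1.0 mM (near-saturating) plus 0.22 mM NADP+; incubation: enzyme reaction with compound 20 min at room temperature; signal: resorufin fluorescence (Ex 544/Em 590 nm) from resazurin via diaphorase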
HCT116 bCat-KO = beta-catenin-lacking colon tumor cell growth suppression; 140,000 compounds, 1.5% hits; HCT116 beta-catenin knockout viability, CellTiter-Glo, 60 h; hits give low values; viability, % at 10 µM;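 active means viability at or under a set limit, the compound median less 4 SD, cut at about 6% in these data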;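 further: 0% = Hyamine 1622 control at 20 µM and 100% = untreated cell control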
Lmaj promast 1uM = inhibitors of Leishmania major promastigote growth, repeat at 1 uM; shares compounds with L major viab; L. major promastigote growth, resazurin fluorescence, 48 h; inhibition, % at 1 µM; 1,100 compounds, 13% hits; AID 1258;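 active means inhibition above about 50% in both repeat tests, limit read from the data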
The depositor's hits bear a star; / = no result shown.

SMILES | PMI activator | HCT116 PTEN-null | L major viab | PMI act satM6P | HCT116 bCat-KO | Lmaj promast 1uM
Cc1ccccc1NC(=S)N1CCCN(Cc2ccc(F)cc2)C1 | 1.1 | / | 86* | 1.1 | / | /
Cc1cc2c(cc1C)CSC(c1ccccc1O)SC2 | 0.8 | 76 | 97* | 0.8 | 99 | -9
Cn1c(C(=O)N2CCc3ccccc3C2)cc2c(=O)n3ccccc3nc21 | 0.9 | 75 | 97* | 0.8 | 80 | -9
Cc1cc(C(c2nnnn2Cc2ccccc2)N2CCOCC2)c(C)n1-c1ccc2c(c1)OCO2 (stereo not given) | 0.9 | 38 | 61* | 0.6 | 39 | -6
O=c1c2ccccc2sn1-c1ccccc1 | 0.1 | 47 | 100* | 0.4 | 10 | -5
Cc1nc(C(F)(F)F)c(C(=O)N/N=C(\N)c2cccnc2)s1 | 1 | / | -3 | 1 | / | /
Cc1ccc(-c2cc(C(=O)N/N=C\c3cnn(C)c3C)c3ccccc3n2)cc1C | 0.9 | 79 | 17 | 0.9 | 91 | /
CC(C)OC(=O)c1cccc(C(=O)OCc2ccco2)n1 | 1 | 73 | 50* | 1 | 65 | 9
CS(=O)(=O)N(Cc1ccccc1)c1ccc(C(=O)Nc2ccc3c(c2)OCO3)cc1 | 1 | 76 | -3 | 1 | 88 | /
CC1=C(C)CC(C(=O)Nc2ccc3c(c2)OCO3)C(C(=O)O)C1 (stereo not given) | 0.9 | / | -5 | 0.7 | / | /
C=C(C)CN(CC)C(=O)CSc1nc(O)cc(=O)n1C1CCCC1 | 0.9 | / | -6 | 1 | / | /
COc1ccc(N(C(=O)COc2cccc(C)c2)S(=O)(=O)c2ccc(C)cc2)cc1 | 0.7 | 96 | 52* | 0.9 | 96 | -12
Cc1cccc2sc(NC(=O)c3cccc(S(=O)(=O)N4CCc5ccccc54)c3)nc12 | 0.8 | 28 | 96* | 1 | 33 | -3
FC(F)(F)c1cccc(Cn2nnnc2-c2cccc(C(F)(F)F)c2)c1 | 0.8 | 73 | 11 | 0.8 | 78 | /
COc1ccc(OCCn2c(=N)n(CCO)c3ccccc32)cc1 | 0.9 | 84 | -1 | 0.9 | 75 | /
COC(=O)C1=C(C(=O)OC)SC2(S1)C(C(=O)OC)=C(C(=O)OC)SC1=C2c2cccc(C)c2NC1(C)C | 0.8 | 82 | 100* | 0.8 | 47 | 6
Cc1oc2c(CN3CCCC3)c(O)ccc2c(=O)c1-c1ccc(Br)cc1 | 0.9 | 94 | 99* | 0.9 | 76 | -5
CCC(C)NC(=S)NNC(=O)c1ccc(C(C)(C)C)cc1 (stereo not given) | 1.2 | 93 | -2 | 1.2 | 94 | /
O=C(NC1CCCC1)C(c1ccc(F)cc1)N(Cc1ccc(Cl)cc1)C(=O)CCl (stereo not given) | 1.1 | 91 | 99* | 1.1 | 80 | 51*
CCC1(C)Cc2c(c(=O)n(-c3ccccc3)c3ncnc(N)c23)CO1 (stereo not given) | 1 | 89 | 0 | 1 | 100 | /
CNS(=O)(=O)c1cccc(C(=O)OCC(=O)N(Cc2ccccc2)C(C)(C)C)c1 | 1 | / | 5 | 1 | / | /
CN(/C=C/c1c([N+](=O)[O-])c(=O)n(C)c(=O)n1C)c1ccccc1 | 1.1 | / | 20 | 0.9 | / | /
Cc1ccc(N2CN(Cc3cccnc3)CNC2=S)c(C)c1 | 0.9 | 86 | 86* | 1 | 85 | 46
CC(=O)n1cc([C@@H]2C=C(C(=O)O)O[C@H](OCc3ccc(CO)cc3)C2)c2ccccc21 | 0.9 | / | 6 | 1 | / | /
CCCNCC1C(Oc2ccc(Cl)cc2)C(=O)N1c1ccccc1C (stereo not given) | 1 | 64 | 91* | 1.1 | 70 | -12
SMILES | PMI activator | HCT116 PTEN-null | L major viab | PMI act satM6P | HCT116 bCat-KO | Lmaj promast 1uM
O=C(NCCc1c[nH]c2ccccc12)/C(=C\c1cccnc1)NC(=O)c1ccco1 | 1 | 90 | 61* | 1 | 76 | -2
Nc1nc(SCC(=O)Nc2ccccc2C(F)(F)F)[nH]c(=O)c1-c1ccccc1 | 1.1 | / | -5 | 1 | / | /
Cc1ccccc1C(=O)Oc1ccc(Sc2ccc(O)cc2)cc1 | 0.8 | 102 | 54* | 0.9 | 98 | 1
CCn1cc[n+](C)c1P(c1ccccc1)c1ccccc1 | 1 | 85 | 98* | 1.2 | 83 | 20
Fc1cccc(-c2cc3nc4c(c(N5CCOCC5)n3n2)CCCC4)c1 | 0.8 | 70 | 7 | 0.8 | 76 | /
O=C(C[n+]1ccccc1)Nc1ccc(Oc2ccccc2)cc1 | 0.9 | / | 17 | 0.8 | / | /
S=c1[nH]nc(-c2cc(-c3ccco3)[nH]n2)n1-c1cccc2ccccc12 | 0.9 | 78 | 98* | 0.8 | 80 | 2
Cc1ccc(-c2[nH]nc(N)c2N=Nc2ccccc2C)cc1 | 0.8 | 5 | 100* | 0.8 | 3.1* | -19
CN1CCN(CCCNC(=O)c2ccc(Cn3c(=S)[nH]c4ccc(Br)cc4c3=O)cc2)CC1 | 1.1 | / | -8 | 1 | / | /
CCC(=O)N/C(N)=N/c1nc(C)c2cc(OC)ccc2n1 | 0.9 | 35 | 28 | 0.9 | 41 | /
Cc1cc(C)cc(C(=O)N(NC(=O)Nc2ccc(Cl)cc2)C(C)(C)C)c1 | 1 | 21 | 98* | 1 | 30 | -11
